Source: ChEMBL document CHEMBL1127414 (J Med Chem, 1994)
pIC50: −log10 of the molar value.

Assays:
[1] = biological target: T1, Squalene synthase (Mus musculus) (UniProt P53798); experiment: Tested for the effective dose required for the incorporation of [5-3H]-mevalonolactone into cholesterol by in vivo mouse assay by peroral administration; assay type: functional, organism-based
T1 sequence (whole entry): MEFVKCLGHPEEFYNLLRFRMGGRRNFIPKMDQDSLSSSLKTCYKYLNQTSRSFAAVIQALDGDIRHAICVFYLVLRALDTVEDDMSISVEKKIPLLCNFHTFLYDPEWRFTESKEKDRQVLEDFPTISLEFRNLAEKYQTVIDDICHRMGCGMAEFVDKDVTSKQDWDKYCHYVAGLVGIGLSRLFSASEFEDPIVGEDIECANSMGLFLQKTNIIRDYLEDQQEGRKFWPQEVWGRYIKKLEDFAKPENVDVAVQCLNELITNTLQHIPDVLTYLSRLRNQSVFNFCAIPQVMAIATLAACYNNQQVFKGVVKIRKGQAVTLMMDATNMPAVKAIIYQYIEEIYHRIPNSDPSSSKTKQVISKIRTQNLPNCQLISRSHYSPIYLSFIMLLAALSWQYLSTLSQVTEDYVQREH
Procedure, shortened: (§1)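 Female Swiss Webster mice (~25 g), six per group, dosed po by gavage with inhibitor suspended in 5% emulphor. 30 min later, 0.5 μCi/mouse [5-3H]mevalonolactone in saline given sc. Livers removed 30 min after that and saponified in KOH/EtOH overnight at 55 °C, then petroleum-ether extracted. Nonsaponifiable dpm counted. Compounds first tested at a single dose (typically 12 or 24 mg/kg).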

Squalene synthase = biological target: T2, Squalene synthase (Rattus norvegicus, UniProt Q02769); experiment: Tested for inhibition against squalene synthase enzyme in rat liver
T2 sequence (Q02769 whole entry): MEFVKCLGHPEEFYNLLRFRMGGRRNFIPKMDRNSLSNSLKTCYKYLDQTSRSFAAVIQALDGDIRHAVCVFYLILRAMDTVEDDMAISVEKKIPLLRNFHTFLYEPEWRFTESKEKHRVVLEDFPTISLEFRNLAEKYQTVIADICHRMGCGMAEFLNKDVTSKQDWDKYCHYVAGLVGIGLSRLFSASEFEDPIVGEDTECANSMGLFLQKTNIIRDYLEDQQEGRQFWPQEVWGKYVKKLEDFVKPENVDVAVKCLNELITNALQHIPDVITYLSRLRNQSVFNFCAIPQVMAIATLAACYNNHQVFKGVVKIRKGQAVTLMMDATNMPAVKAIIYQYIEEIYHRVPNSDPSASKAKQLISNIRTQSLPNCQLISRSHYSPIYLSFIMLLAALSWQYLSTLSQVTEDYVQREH

[2] = biological target: T3, Squalene synthase (Rattus norvegicus) (UniProt Q02769); experiment: Concentration required to inhibit rat liver squalene synthase enzyme relative to control (L-694,599)
T3 sequence (whole entry): T2 sequence (Q02769 whole entry)
Procedure, shortened: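 Enzyme from rat liver. […] Inhibitors added in DMSO (0.3% final) as 3-fold serial dilutions, usually up to 30 ng/mL (about 40 nM). IC50 read from % inhibition vs log concentration.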

Mus musculus = experiment: Ability to inhibit the incorporation of [5-3H]-mevalonolactone into cholesterol by in vivo mouse assay by peroral administration at a dose of 24 mg/kg; assay type: functional; conditions: route oral; procedure, shortened: as §1

Row | SMILES | ED50 [1] [mg/kg] | pIC50 (Squalene synthase) | Relative activity [2] | inhibition in vivo at 24 mg/kg (Mus musculus) [%]
1 | C=C(CCC12OC(C(=O)O)C(O)(C(=O)O)C(C(=O)O)(O1)[C@H](OC(=O)NCC1CC1)[C@H]2O)[C@@H](OC(C)=O)[C@H](C)Cc1ccccc1 (some centres not stated) | 8 | 7.77 | 0.04 | 
2 | C=C(CCC12OC(C(=O)O)C(O)(C(=O)O)C(C(=O)O)(O1)[C@H](OC(=O)C(C)C)[C@H]2O)[C@@H](OC(C)=O)[C@H](C)Cc1ccccc1 (some centres not stated) | 8 | 7.68 | 0.02 | 
3 | C=C(CCC12OC(C(=O)O)C(O)(C(=O)O)C(C(=O)O)(O1)[C@H](OC(=S)NC(C)C)[C@H]2O)[C@@H](OC(C)=O)[C@H](C)Cc1ccccc1 (some centres not stated) |  | 7.85 |  | 
4 | C=C(CCC12OC(C(=O)O)C(O)(C(=O)O)C(C(=O)O)(O1)[C@H](OC(=O)CCC)[C@H]2O)[C@@H](OC(C)=O)[C@H](C)Cc1ccccc1 (some centres not stated) | 4.5 | 8.04 | 0.07 | 
5 | C=C(CCC12OC(C(=O)O)C(O)(C(=O)O)C(C(=O)O)(O1)[C@H](O)[C@H]2O)[C@@H](OC(C)=O)[C@H](C)Cc1ccccc1 (some centres not stated) | > 24 |  |  | 34
6 | C=C(CCC12OC(C(=O)O)C(O)(C(=O)O)C(C(=O)O)(O1)[C@H](OC(=O)N(C)C)[C@H]2O)[C@@H](OC(C)=O)[C@H](C)Cc1ccccc1 (some centres not stated) | > 24 |  |  | 
7 | C=C(CCC12OC(C(=O)O)C(O)(C(=O)O)C(C(=O)O)(O1)[C@H](OC(=O)NC1CCC1)[C@H]2O)[C@@H](OC(C)=O)[C@H](C)Cc1ccccc1 (some centres not stated) | 6 | 7.85 | 0.05 | 
8 | C=C(C)CC(=O)O[C@@H]1[C@@H](O)C2(CCC(=C)[C@@H](OC(C)=O)[C@H](C)Cc3ccccc3)OC(C(=O)O)C(O)(C(=O)O)C1(C(=O)O)O2 (some centres not stated) | 12 | 8.25 | 0.06 | 
9 | C=C(CCC12OC(C(=O)O)C(O)(C(=O)O)C(C(=O)O)(O1)[C@H](OC(=O)CCC)[C@H]2O)[C@@H](OC(=O)CC)[C@H](C)Cc1ccccc1 (some centres not stated) |  | 8.06 | 0.03 | 67
10 | C=C(CCC12OC(C(=O)O)C(O)(C(=O)O)C(C(=O)O)(O1)[C@H](OC(=O)NCC)[C@H]2O)[C@@H](OC(C)=O)[C@H](C)Cc1ccccc1 (some centres not stated) | 11 | 7.80 | 0.02 | 
11 | C=C(CCC12OC(C(=O)O)C(O)(C(=O)O)C(C(=O)O)(O1)[C@H](OC(=O)NC1CC1)[C@H]2O)[C@@H](OC(C)=O)[C@H](C)Cc1ccccc1 (some centres not stated) | 11 | 8.49 | 0.09 | 
12 | CCCC(=O)O[C@@H]1[C@@H](O)C2(CCCCc3cccc4ccccc34)OC(C(=O)O)C(O)(C(=O)O)C1(C(=O)O)O2 (some centres not stated) |  | 5.74 | 0.00014 | 
13 | C=C(CCC12OC(C(=O)O)C(OCCCCCCCCCCCC)(C(=O)O)C(C(=O)O)(O1)[C@H](O)[C@H]2O)[C@@H](OC(C)=O)[C@H](C)Cc1ccccc1 (some centres not stated) |  | 8.92 | 0.08 | 
14 | C=C(CCC12OC(C(=O)O)C(O)(C(=O)O)C(C(=O)O)(O1)[C@H](OC(=O)CC(C)C)[C@H]2O)[C@@H](OC(C)=O)[C@H](C)Cc1ccccc1 (some centres not stated) | 11 | 8.37 | 0.13 | 
15 | C=C(CCC12OC(C(=O)O)C(O)(C(=O)O)C(C(=O)O)(O1)[C@H](OC(=O)NCc1ccccc1)[C@H]2O)[C@@H](OC(C)=O)[C@H](C)Cc1ccccc1 (some centres not stated) | 40 | 8.80 | 0.14 | 
16 | CC[C@H](C)C[C@H](C)CCC(=O)O[C@@H]1[C@@H](O)C2(CCCCCCc3ccccc3)OC(C(=O)O)C(O)(C(=O)O)C1(C(=O)O)O2 (some centres not stated) |  | 8.74 | 0.144 | -2
17 | C=C(CCC12OC(C(=O)O)C(O)(C(=O)O)C(C(=O)O)(O1)[C@H](OCCC[C@@H](C)C[C@@H](C)CC)[C@H]2O)[C@@H](OC(C)=O)[C@H](C)Cc1ccccc1 (some centres not stated) |  | 9.70 | 1 | 38
18 | C=C(CCC12OC(C(=O)O)C(O)(C(=O)O)C(C(=O)O)(O1)[C@H](OC(=O)OCCC[C@@H](C)C[C@@H](C)CC)[C@H]2O)[C@@H](OC(C)=O)[C@H](C)Cc1ccccc1 (some centres not stated) |  | 9.59 | 0.77 | -4
